Source: ChEMBL document CHEMBL4190234, “Design, synthesis and anticancer activity of new monastrol analogues bearing 1,3,4-oxadiazole moiety” (Eur J Med Chem, 2017)

Assays:
[1] = tested on: NCI/ADR-RES; assay: Growth inhibition of human NCI/ADR-RES cells at 10 uM incubated for 48 hrs by sulforhodamine B assay relative to control; format: functional; conditions: read-out: GI
Method in brief: (§1)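 Single-dose screen at 10 μM final: cells in RPMI 1640, 5% FBS, 2 mM L-glutamine, plated 5,000–40,000/well, preincubated 24 h at 37°C, 5% CO2; drug 48 h; adherent cells fixed with 10% TCA, suspension cells with 16% TCA; SRB stain, absorbance 515 nm; percentage growth versus untreated control, with time-zero plates.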

[2] = tested on: SR; assay: Growth inhibition of human SR cells at 10 uM incubated for 48 hrs by sulforhodamine B assay relative to control; format: functional; conditions: read-out: GI
Method in brief: (§2)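 NCI single-dose screen: cells grown in RPMI 1640 with 5% FBS and 2 mM L-glutamine, plated at 5,000–40,000 cells/well and preincubated 24 h at 37 °C, 5% CO2. Compounds taken from DMSO stock and tested at final 10 µM for 48 h. Cells fixed with TCA, stained with 0.4% SRB, absorbance read at 515 nm. Percentage growth calculated against untreated controls; controls held DMSO at the same dilution.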

[3] = tested on: MDA-MB-468; assay: Growth inhibition of human MDA-MB-468 cells at 10 uM incubated for 48 hrs by sulforhodamine B assay relative to control; format: functional; conditions: MDA-MB-468, 48 h, read-out: GI; method in brief: as §1
[4] = tested on: MOLT-4; assay: Growth inhibition of human MOLT4 cells at 10 uM incubated for 48 hrs by sulforhodamine B assay relative to control; format: functional; conditions: MOLT-4, 48 h, read-out: GI; method in brief: as §1
[5] = tested on: TK-10; assay: Growth inhibition of human TK10 cells at 10 uM incubated for 48 hrs by sulforhodamine B assay relative to control; format: functional; conditions: TK-10, 48 h, read-out: GI; method in brief: as §2
[6] = tested on: SNB-19; assay: Growth inhibition of human SNB19 cells at 10 uM incubated for 48 hrs by sulforhodamine B assay relative to control; format: functional; conditions: SNB-19, 48 h, read-out: GI; method in brief: as §2
[7] = tested on: HCT-116; assay: Growth inhibition of human HCT116 cells at 10 uM incubated for 48 hrs by sulforhodamine B assay relative to control; format: functional; conditions: HCT-116, 48 h, read-out: GI; method in brief: as §1
[8] = tested on: UO-31; assay: Growth inhibition of human UO31 cells at 10 uM incubated for 48 hrs by sulforhodamine B assay relative to control; format: functional; conditions: UO-31, 48 h, read-out: GI; method in brief: as §2
[9] = tested on: OVCAR-8; assay: Growth inhibition of human OVCAR8 cells at 10 uM incubated for 48 hrs by sulforhodamine B assay relative to control; format: functional; conditions: OVCAR-8, 48 h, read-out: GI; method in brief: as §1
[10] = tested on: IGROV-1; assay: Growth inhibition of human IGROV1 cells at 10 uM incubated for 48 hrs by sulforhodamine B assay relative to control; format: functional; conditions: IGROV-1, 48 h, read-out: GI; method in brief: as §1
[11] = tested on: 786-0; assay: Growth inhibition of human 786-0 cells at 10 uM incubated for 48 hrs by sulforhodamine B assay relative to control; format: functional; conditions: 786-0, 48 h, read-out: GI; method in brief: as §1
[12] = tested on: A549; assay: Growth inhibition of human A549/ATCC cells at 10 uM incubated for 48 hrs by sulforhodamine B assay relative to control; format: functional; conditions: A549, 48 h, read-out: GI; method in brief: as §1
[13] = tested on: HCT-15; assay: Growth inhibition of human HCT15 cells at 10 uM incubated for 48 hrs by sulforhodamine B assay relative to control; format: functional; conditions: HCT-15, 48 h, read-out: GI; method in brief: as §1
[14] = tested on: LOX IMVI; assay: Growth inhibition of human LOXIMVI cells at 10 uM incubated for 48 hrs by sulforhodamine B assay relative to control; format: functional; conditions: read-out: GI; method in brief: as §1
[15] = tested on: NCI-H522; assay: Growth inhibition of human NCI-H522 cells at 10 uM incubated for 48 hrs by sulforhodamine B assay relative to control; format: functional; conditions: NCI-H522, 48 h, read-out: GI; method in brief: as §1
[16] = tested on: HL-60(TB); assay: Growth inhibition of human HL-60(TB) cells at 10 uM incubated for 48 hrs by sulforhodamine B assay relative to control; format: functional; conditions: HL-60, 48 h, read-out: GI
Method in brief: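 Single dose of 10 µM in the NCI ~60-line panel. Cells grown in RPMI 1640 with 5% FBS and 2 mM L-glutamine, plated and pre-incubated 24 h, then exposed 48 h at 37°C under 5% CO2. Suspension cells fixed with TCA (16% final) and stained with sulforhodamine B, A515 read. Reported as percent growth versus untreated control and as GI%.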

[17] = tested on: HL-60(TB); assay: Growth inhibition of human HL-60(TB) cells incubated for 24 hrs by MTT assay; format: functional, cell-based; conditions: HL-60, 24 h
Method in brief: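 Cells at 1.2-1.8×10^4 cells/ml in DMEM with 10% FBS, 10 µg/ml insulin and 1% penicillin/streptomycin, plated overnight at 37°C. Serial 10-fold dilutions added to 0.01–100 µM final, medium as negative control, 24 h. MTT (5 mg/ml) added for 4 h, formazan dissolved in acid-isopropanol, A490 read. Eight separate experiments; percent viable cells used to derive IC50.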

[18] = tested on: ACHN; assay: Growth inhibition of human ACHN cells at 10 uM incubated for 48 hrs by sulforhodamine B assay relative to control; format: functional; conditions: read-out: GI; method in brief: as §1
[19] = tested on: CCRF-CEM; assay: Growth inhibition of human CCRF-CEM cells at 10 uM incubated for 48 hrs by sulforhodamine B assay relative to control; format: functional; conditions: read-out: GI; method in brief: as §1
[20] = tested on: MDA-MB-435; assay: Growth inhibition of human MDA-MB-435 cells at 10 uM incubated for 48 hrs by sulforhodamine B assay relative to control; format: functional; conditions: MDA-MB-435, 48 h, read-out: GI; method in brief: as §1
[21] = tested on: SK-MEL-2; assay: Growth inhibition of human SK-MEL-2 cells at 10 uM incubated for 48 hrs by sulforhodamine B assay relative to control; format: functional; conditions: SK-MEL-2, 48 h, read-out: GI; method in brief: as §2
[22] = tested on: DU-145; assay: Growth inhibition of human DU145 cells at 10 uM incubated for 48 hrs by sulforhodamine B assay relative to control; format: functional; conditions: DU-145, 48 h, read-out: GI; method in brief: as §1
[23] = tested on: CAKI-1; assay: Growth inhibition of human Caki1 cells at 10 uM incubated for 48 hrs by sulforhodamine B assay relative to control; format: functional; conditions: CAKI-1, 48 h, read-out: GI; method in brief: as §1
[24] = tested on: HT-29; assay: Growth inhibition of human HT-29 cells at 10 uM incubated for 48 hrs by sulforhodamine B assay relative to control; format: functional; conditions: HT-29, 48 h, read-out: GI; method in brief: as §1
[25] = tested on: SNB-75; assay: Growth inhibition of human SNB75 cells at 10 uM incubated for 48 hrs by sulforhodamine B assay relative to control; format: functional; conditions: SNB-75, 48 h, read-out: GI; method in brief: as §2
[26] = tested on: RPMI-8226; assay: Growth inhibition of human RPMI8226 cells at 10 uM incubated for 48 hrs by sulforhodamine B assay relative to control; format: functional; conditions: RPMI-8226, 48 h, read-out: GI; method in brief: as §1
[27] = tested on: Hs-578T; assay: Growth inhibition of human Hs 578T cells at 10 uM incubated for 48 hrs by sulforhodamine B assay relative to control; format: functional; conditions: read-out: GI; method in brief: as §1
[28] = tested on: UACC-257; assay: Growth inhibition of human UACC257 cells at 10 uM incubated for 48 hrs by sulforhodamine B assay relative to control; format: functional; conditions: UACC-257, 48 h, read-out: GI; method in brief: as §2
[29] = tested on: SF-539; assay: Growth inhibition of human SF539 cells at 10 uM incubated for 48 hrs by sulforhodamine B assay relative to control; format: functional; conditions: SF-539, 48 h, read-out: GI; method in brief: as §2

Compound	inhibition of growth at 10 µM [1] [%]	inhibition of growth at 10 µM [2] [%]	inhibition of growth at 10 µM [3] [%]	inhibition of growth at 10 µM [4] [%]	inhibition of growth at 10 µM [5] [%]	inhibition of growth at 10 µM [6] [%]	inhibition of growth at 10 µM [7] [%]	inhibition of growth at 10 µM [8] [%]	inhibition of growth at 10 µM [9] [%]	inhibition of growth at 10 µM [10] [%]	inhibition of growth at 10 µM [11] [%]	inhibition of growth at 10 µM [12] [%]	inhibition of growth at 10 µM [13] [%]	inhibition of growth at 10 µM [14] [%]	inhibition of growth at 10 µM [15] [%]	inhibition of growth at 10 µM [16] [%]	inhibition of growth at 10 µM [18] [%]	inhibition of growth at 10 µM [19] [%]	inhibition of growth at 10 µM [20] [%]	inhibition of growth at 10 µM [21] [%]	further results
CCOC(=O)C1=C(C)NC(SCc2nnc(-c3ccc(Cl)cc3)o2)=NC1c1ccc(Br)cc1 (stereo not drawn)	32.5	61.2	41.8	91.7	20.1	28	51.4	47.6	27.3	34.5	15.1	37.6	34.9	25.1	32.4	77.5	30.3	56.6	34.9	< 10	IC50 [17]: 0.143 µM; inhibition of growth at 10 µM [22]: 15.7%; inhibition of growth at 10 µM [23]: 32.8%; inhibition of growth at 10 µM [24]: 21.3%; inhibition of growth at 10 µM [25]: 32.3%; inhibition of growth at 10 µM [26]: 61.6%; inhibition of growth at 10 µM [27]: 12.9%; inhibition of growth at 10 µM [28]: 27%; inhibition of growth at 10 µM [29]: 11.3%
CCOC(=O)C1=C(C)NC(SCc2nnc(-c3ccc(Cl)cc3)o2)=NC1c1ccc(Cl)cc1 (stereo not drawn)	30.1	57.1	51	93	22.5	27	53.8	51.3	25.2	37.7	16.6	31	32.4	23.1	31.1	78.6	35.9	60.3	30.4	< 10	IC50 [17]: 0.103 µM; inhibition of growth at 10 µM [22]: 12.8%; inhibition of growth at 10 µM [23]: 38.4%; inhibition of growth at 10 µM [24]: 24.8%; inhibition of growth at 10 µM [25]: 26.3%; inhibition of growth at 10 µM [26]: 64.2%; inhibition of growth at 10 µM [27]: 16.3%; inhibition of growth at 10 µM [28]: 13.1%; inhibition of growth at 10 µM [29]: 12.3%
CC(=O)C1=C(C)NC(SCc2nnc(-c3ccc(C)cc3)o2)=NC1c1ccc(F)cc1 (stereo not drawn)	< 10	19.1	< 10	< 10	14.4	< 10	< 10	16.4	< 10	11	15.4	< 10	< 10	< 10	14.1	19.2	< 10	11.9	< 10	< 10	inhibition of growth at 10 µM [22]: < 10%; inhibition of growth at 10 µM [23]: 12%; inhibition of growth at 10 µM [24]: < 10%; inhibition of growth at 10 µM [25]: < 10%; inhibition of growth at 10 µM [26]: 16.3%; inhibition of growth at 10 µM [27]: < 10%; inhibition of growth at 10 µM [28]: < 10%; inhibition of growth at 10 µM [29]: < 10%
CCOC(=O)C1=C(C)NC(SCc2nnc(-c3ccc(Cl)cc3)o2)=NC1c1ccc(Cl)cc1Cl (stereo not drawn)	45.4	62.1	11.6	88.8	20.6	27.1	71.2	62.8	45.8	56.1	34.8	46.5	44.7	41.7	49.8	106	42.3	72.8	31	40	IC50 [17]: 0.153 µM; inhibition of growth at 10 µM [22]: 26.9%; inhibition of growth at 10 µM [24]: 46.9%; inhibition of growth at 10 µM [25]: 15.9%; inhibition of growth at 10 µM [27]: 32.9%; inhibition of growth at 10 µM [28]: 31.9%; inhibition of growth at 10 µM [29]: 13.6%
